Assay [1] has as its target Protein-tyrosine kinase 6 (Homo sapiens) (UniProt Q13882). The assay can be described thus: Inhibition of human recombinant BRK at 15 nM related to control ULK1.
The target in assay [2] is T1, Serine/threonine-protein kinase ULK2 (Homo sapiens) (UniProt Q8IYT8).
T1 sequence (whole entry): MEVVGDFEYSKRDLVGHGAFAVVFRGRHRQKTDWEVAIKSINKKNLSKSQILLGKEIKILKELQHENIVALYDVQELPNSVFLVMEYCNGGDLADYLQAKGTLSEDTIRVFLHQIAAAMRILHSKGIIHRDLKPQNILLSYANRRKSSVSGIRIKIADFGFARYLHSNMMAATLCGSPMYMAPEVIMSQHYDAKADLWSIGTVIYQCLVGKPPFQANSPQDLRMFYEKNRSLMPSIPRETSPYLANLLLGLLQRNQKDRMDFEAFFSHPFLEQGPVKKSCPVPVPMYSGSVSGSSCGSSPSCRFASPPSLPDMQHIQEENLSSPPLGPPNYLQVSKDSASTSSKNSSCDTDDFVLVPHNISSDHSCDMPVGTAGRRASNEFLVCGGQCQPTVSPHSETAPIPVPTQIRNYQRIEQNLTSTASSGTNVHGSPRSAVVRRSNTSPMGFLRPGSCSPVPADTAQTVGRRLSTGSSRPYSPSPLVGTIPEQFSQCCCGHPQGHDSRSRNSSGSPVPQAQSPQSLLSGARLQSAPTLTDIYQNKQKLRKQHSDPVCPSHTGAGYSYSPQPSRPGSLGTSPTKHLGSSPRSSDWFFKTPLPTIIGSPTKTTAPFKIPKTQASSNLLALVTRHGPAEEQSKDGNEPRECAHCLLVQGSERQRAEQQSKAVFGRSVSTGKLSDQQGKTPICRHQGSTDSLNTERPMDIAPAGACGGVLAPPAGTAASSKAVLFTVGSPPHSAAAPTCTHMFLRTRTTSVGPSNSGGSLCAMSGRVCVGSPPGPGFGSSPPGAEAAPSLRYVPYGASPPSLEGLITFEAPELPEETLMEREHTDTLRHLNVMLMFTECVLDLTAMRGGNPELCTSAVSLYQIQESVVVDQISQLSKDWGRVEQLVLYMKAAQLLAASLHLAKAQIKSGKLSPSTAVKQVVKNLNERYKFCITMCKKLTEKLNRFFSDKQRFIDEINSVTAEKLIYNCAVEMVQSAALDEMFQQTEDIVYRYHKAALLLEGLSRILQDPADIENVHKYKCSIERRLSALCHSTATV
Kind of assay: Inhibition of human recombinant ULK2 at 15 nM in presence of ATP by radiometric assay relative to control.

The target of assay [3] is Serine/threonine-protein kinase mTOR (Homo sapiens) (UniProt P42345). Kind of assay: Inhibition of human recombinant FRAP at 15 nM related to control ULK1.
For assay [4], the target named is Misshapen-like kinase 1 (Homo sapiens) (UniProt Q8N4C8). The assay can be described thus: Inhibition of human recombinant MINK at 15 nM related to control ULK1.
In assay [5] the target is Leukocyte tyrosine kinase receptor (Homo sapiens) (UniProt P29376). The assay can be described thus: Inhibition of human recombinant LTK at 15 nM related to control ULK1.
In assay [6] the target is SRSF protein kinase 1 (Homo sapiens) (UniProt Q96SB4). The assay can be described thus: Inhibition of human recombinant SRPK1 at 15 nM in presence of ATP by radiometric assay relative to control.
The target in assay [7] is Calcium/calmodulin-dependent protein kinase type II subunit beta (Homo sapiens) (UniProt Q13554). The assay can be described thus: Inhibition of human recombinant CaMK2b at 15 nM related to control ULK1.
Assay [8] deals with Calcium/calmodulin-dependent protein kinase kinase 1 (Homo sapiens) (UniProt Q8N5S9). Kind of assay: Inhibition of human recombinant CaMKK1 at 40 nM related to control ULK1.
For assay [9], the target named is Cyclin-dependent kinase 5 (Homo sapiens) (UniProt Q00535). Kind of assay: Inhibition of human recombinant CDK5 at 40 nM related to control ULK1.
The target in assay [10] is Platelet-derived growth factor receptor beta (Homo sapiens) (UniProt P09619). Kind of assay: Inhibition of human recombinant PDGFRb at 40 nM related to control ULK1.
Assay [11] concerns the target Misshapen-like kinase 1 (Homo sapiens) (UniProt Q8N4C8). The assay can be described thus: Inhibition of human recombinant MINK at 40 nM in presence of ATP by radiometric assay relative to control.
For assay [12], the target named is Insulin-like growth factor 1 receptor (Homo sapiens) (UniProt P08069). Kind of assay: Inhibition of human recombinant IGF1R at 40 nM in presence of ATP by radiometric assay relative to control.
The target of assay [13] is Proto-oncogene tyrosine-protein kinase ROS (Homo sapiens) (UniProt P08922). Kind of assay: Inhibition of human recombinant ROS at 40 nM related to control ULK1.
Assay [14] has as its target RAC-gamma serine/threonine-protein kinase (Homo sapiens) (UniProt Q9Y243). Kind of assay: Inhibition of human recombinant AKT3 at 40 nM in presence of ATP by radiometric assay relative to control. The method, boiled down:
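Panel of 327 recombinant human kinases in radiometric activity assays, each screened in duplicate at a single inhibitor concentration; percent activity remaining relative to vehicle control, percent inhibition taken as 100 minus activity remaining.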

The target in assay [15] is Fibroblast growth factor receptor 3 (Homo sapiens) (UniProt P22607). The assay can be described thus: Inhibition of human recombinant FGFR3 at 40 nM related to control ULK1.
Assay [16] addresses Protein kinase C gamma type (Homo sapiens) (UniProt P05129). The assay can be described thus: Inhibition of human recombinant PKCg at 40 nM in presence of ATP by radiometric assay relative to control.
The target of assay [17] is cAMP-dependent protein kinase catalytic subunit beta (Homo sapiens) (UniProt P22694). Kind of assay: Inhibition of human recombinant PKACbeta at 500 nM in presence of ATP by radiometric assay relative to control.
The target in assay [18] is Tyrosine-protein kinase receptor UFO (Homo sapiens) (UniProt P30530). The assay can be described thus: Inhibition of human recombinant AXL at 500 nM in presence of ATP by radiometric assay relative to control. An outline of the steps: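 Panel of 327 recombinant human kinases, each assayed in vitro by radiometric activity assay in duplicate at a single inhibitor concentration per compound, chosen with reference to its ULK1 inhibition. Activity remaining was expressed as percent of vehicle control, and percent inhibition was calculated as 100 minus percent activity remaining.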

Assay [19] has as its target Calcium/calmodulin-dependent protein kinase type II subunit alpha (Homo sapiens) (UniProt Q9UQM7). The assay can be described thus: Inhibition of human recombinant CaMK2a at 500 nM related to control ULK1.
Assay [20] addresses Mitogen-activated protein kinase 1 (Homo sapiens) (UniProt P28482). The assay can be described thus: Inhibition of human recombinant Erk2 at 500 nM in presence of ATP by radiometric assay relative to control.
In assay [21] the target is Homeodomain-interacting protein kinase 2 (Homo sapiens) (UniProt Q9H2X6). The assay can be described thus: Inhibition of human recombinant HIPK2 at 500 nM related to control ULK1.
The target of assay [22] is Proto-oncogene tyrosine-protein kinase ROS (Homo sapiens) (UniProt P08922). The assay can be described thus: Inhibition of human recombinant ROS at 500 nM in presence of ATP by radiometric assay relative to control.
For assay [23], the target named is SRSF protein kinase 2 (Homo sapiens) (UniProt P78362). Kind of assay: Inhibition of human recombinant SRPK2 at 500 nM in presence of ATP by radiometric assay relative to control.

Misshapen-like kinase 1 (Homo sapiens), sequence (Q8N4C8 whole entry, looked up): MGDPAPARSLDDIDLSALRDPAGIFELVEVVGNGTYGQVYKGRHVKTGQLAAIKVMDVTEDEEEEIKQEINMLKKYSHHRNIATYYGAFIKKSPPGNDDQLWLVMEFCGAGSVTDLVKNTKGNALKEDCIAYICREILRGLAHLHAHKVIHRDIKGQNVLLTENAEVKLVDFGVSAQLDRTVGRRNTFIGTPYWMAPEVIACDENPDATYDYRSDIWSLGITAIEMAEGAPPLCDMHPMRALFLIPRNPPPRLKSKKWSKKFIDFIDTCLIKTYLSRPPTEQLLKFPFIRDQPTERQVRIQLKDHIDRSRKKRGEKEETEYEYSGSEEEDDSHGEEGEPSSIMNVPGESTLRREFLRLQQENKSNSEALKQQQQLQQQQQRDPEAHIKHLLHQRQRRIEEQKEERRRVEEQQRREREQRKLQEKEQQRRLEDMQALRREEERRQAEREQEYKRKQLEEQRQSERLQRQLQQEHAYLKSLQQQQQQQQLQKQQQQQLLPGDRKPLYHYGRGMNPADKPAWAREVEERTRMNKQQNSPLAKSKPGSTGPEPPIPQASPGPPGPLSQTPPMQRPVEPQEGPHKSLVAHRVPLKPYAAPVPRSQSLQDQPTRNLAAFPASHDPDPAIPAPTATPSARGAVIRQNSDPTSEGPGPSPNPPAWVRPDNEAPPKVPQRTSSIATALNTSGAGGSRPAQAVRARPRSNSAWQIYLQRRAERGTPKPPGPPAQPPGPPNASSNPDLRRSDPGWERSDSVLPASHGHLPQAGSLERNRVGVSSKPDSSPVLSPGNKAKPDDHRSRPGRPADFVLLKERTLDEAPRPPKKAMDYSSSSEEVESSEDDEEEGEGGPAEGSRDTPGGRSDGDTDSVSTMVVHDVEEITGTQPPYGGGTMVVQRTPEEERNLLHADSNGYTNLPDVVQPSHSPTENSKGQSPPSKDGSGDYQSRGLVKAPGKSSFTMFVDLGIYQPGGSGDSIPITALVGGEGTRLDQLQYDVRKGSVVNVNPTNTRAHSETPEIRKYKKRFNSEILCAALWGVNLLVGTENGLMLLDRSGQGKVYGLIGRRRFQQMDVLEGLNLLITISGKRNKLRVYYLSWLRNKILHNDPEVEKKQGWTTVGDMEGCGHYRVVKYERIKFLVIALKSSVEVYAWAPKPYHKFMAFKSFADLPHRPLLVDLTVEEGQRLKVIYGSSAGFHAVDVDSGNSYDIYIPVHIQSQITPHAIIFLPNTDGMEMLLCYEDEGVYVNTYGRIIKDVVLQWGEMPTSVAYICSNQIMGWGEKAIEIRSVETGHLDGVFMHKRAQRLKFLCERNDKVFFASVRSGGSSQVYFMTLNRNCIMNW
Proto-oncogene tyrosine-protein kinase ROS (Homo sapiens), sequence (P08922 whole entry): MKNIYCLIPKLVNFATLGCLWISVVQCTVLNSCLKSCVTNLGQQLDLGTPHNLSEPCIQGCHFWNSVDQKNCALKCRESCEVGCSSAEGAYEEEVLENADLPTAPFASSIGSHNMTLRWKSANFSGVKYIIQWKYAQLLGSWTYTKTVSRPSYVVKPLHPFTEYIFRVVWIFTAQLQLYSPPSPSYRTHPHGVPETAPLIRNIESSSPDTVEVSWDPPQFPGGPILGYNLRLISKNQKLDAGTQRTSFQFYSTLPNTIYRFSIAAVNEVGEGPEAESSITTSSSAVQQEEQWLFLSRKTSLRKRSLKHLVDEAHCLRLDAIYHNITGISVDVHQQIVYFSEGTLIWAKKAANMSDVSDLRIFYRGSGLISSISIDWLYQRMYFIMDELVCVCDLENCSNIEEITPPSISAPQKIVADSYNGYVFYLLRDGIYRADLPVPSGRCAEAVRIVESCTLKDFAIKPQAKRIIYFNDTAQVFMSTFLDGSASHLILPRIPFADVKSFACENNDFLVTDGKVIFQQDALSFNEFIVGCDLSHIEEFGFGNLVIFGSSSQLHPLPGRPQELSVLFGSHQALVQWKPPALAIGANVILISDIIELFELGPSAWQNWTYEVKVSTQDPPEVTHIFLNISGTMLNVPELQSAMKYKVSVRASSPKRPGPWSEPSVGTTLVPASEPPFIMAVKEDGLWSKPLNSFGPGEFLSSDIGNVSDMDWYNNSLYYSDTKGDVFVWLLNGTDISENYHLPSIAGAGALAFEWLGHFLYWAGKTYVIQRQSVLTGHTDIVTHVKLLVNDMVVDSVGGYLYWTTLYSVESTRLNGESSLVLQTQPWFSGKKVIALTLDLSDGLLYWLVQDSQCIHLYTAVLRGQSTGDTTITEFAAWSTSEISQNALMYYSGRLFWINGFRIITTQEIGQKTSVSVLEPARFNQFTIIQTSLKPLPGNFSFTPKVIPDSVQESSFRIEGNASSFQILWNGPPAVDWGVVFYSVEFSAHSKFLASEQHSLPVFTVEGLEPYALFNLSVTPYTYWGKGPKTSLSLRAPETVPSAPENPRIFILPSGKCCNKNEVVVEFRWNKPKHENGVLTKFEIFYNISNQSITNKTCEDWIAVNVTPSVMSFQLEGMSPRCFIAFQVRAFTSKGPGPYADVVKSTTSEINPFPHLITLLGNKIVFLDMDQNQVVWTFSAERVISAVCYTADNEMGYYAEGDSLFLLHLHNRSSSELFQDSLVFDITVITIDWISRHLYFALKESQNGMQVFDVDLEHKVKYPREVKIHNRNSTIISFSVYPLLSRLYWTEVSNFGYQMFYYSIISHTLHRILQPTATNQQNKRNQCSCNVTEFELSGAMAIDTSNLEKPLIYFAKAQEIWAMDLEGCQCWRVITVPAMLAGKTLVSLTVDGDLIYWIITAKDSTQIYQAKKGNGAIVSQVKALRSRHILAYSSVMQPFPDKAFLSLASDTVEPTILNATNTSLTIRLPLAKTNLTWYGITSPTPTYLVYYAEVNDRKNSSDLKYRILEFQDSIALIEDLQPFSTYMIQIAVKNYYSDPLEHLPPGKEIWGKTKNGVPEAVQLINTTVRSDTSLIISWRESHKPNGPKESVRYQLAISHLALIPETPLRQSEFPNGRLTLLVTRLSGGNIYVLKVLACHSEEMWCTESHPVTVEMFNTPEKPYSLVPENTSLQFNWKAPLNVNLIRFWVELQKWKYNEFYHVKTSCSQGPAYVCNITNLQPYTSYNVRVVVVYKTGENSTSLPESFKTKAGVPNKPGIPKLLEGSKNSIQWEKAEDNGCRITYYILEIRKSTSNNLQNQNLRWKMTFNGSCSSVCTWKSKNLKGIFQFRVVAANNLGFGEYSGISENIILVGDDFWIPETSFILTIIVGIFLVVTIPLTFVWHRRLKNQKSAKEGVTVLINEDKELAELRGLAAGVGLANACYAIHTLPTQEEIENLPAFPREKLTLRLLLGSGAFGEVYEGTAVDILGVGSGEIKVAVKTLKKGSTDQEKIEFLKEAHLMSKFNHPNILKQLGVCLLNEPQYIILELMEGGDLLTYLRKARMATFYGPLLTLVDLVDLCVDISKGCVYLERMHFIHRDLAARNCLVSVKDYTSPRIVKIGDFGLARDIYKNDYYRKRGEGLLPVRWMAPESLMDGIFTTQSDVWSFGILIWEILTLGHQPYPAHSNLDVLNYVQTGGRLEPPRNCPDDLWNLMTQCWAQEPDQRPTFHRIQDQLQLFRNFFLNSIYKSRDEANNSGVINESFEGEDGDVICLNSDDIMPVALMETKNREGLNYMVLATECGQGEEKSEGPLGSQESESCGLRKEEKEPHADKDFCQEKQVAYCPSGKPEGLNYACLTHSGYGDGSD
Homeodomain-interacting protein kinase 2 (Homo sapiens), sequence (Q9H2X6 whole entry, looked up): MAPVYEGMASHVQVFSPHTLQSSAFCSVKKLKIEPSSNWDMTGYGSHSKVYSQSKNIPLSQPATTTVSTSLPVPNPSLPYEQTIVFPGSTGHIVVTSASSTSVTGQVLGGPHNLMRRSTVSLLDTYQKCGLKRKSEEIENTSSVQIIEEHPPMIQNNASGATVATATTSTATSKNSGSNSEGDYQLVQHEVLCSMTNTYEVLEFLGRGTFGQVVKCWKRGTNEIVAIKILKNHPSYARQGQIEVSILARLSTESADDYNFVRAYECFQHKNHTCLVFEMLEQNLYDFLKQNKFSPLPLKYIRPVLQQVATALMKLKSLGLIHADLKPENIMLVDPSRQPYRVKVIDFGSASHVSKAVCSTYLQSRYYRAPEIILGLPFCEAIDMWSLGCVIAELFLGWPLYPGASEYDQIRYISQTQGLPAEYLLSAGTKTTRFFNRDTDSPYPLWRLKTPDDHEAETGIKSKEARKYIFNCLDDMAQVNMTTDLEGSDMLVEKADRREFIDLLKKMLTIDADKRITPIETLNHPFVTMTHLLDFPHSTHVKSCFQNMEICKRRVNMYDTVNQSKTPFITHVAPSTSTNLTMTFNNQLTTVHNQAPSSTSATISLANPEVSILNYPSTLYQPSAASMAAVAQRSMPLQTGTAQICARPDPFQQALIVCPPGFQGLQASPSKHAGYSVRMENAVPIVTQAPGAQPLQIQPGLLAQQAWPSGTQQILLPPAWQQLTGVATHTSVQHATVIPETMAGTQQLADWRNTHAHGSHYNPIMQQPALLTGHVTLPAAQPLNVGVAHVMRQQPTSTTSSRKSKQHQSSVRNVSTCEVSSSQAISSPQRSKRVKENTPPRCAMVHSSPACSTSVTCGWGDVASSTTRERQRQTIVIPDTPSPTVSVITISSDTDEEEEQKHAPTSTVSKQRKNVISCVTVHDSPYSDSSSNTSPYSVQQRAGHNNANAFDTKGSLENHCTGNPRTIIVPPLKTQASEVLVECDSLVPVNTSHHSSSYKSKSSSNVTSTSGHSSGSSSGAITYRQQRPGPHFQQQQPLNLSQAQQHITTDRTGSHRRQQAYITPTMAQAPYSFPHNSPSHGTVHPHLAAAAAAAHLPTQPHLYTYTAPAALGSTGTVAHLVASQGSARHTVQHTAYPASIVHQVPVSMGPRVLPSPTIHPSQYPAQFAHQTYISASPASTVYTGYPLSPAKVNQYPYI

As for `CC(C)[C@H](NC(=O)c1cc(-c2cnn3cc(-c4ccc(OCCN5CCCCC5)cc4)cnc23)cs1)C(F)(F)F`, the fold change (FC) in assay [1] was 0.09; in assay [3] it was 0; in assay [4] it was 0.05; in assay [5], 0; in assay [7], 0.11. Further, the inhibition in assay [2] stood at 73%; in [6] it was 0%.
`O=C(N[C@@H](C1CC1)C(F)(F)F)c1cc(-c2cnn3cc(-c4ccc(F)cc4)cnc23)cs1`: the fold change (FC) in [8] is 0; in [9], 0.64; in [10], 0.07; in assay [13], 0; in assay [15], 0. Moreover, the inhibition stood at 7% in assay [11], 0% in [12], 2% in assay [14] and 0% in assay [16].
As for `CNC(=O)c1ccccc1Oc1nc(Nc2cc(OC)c(OC)c(OC)c2)ncc1Br`, the inhibition was 0% in assay [17]; 5% in assay [18]; 0% in [20]; 0% in assay [22]; 5% in assay [23]. In addition, the fold change (FC) in [19] and in [21] was 0 throughout.

By inhibition is commonly meant the share of the control response that was lost under treatment.

For the origin of these results see ChEMBL document CHEMBL5653631, “A Potent and Selective ULK1 Inhibitor Suppresses Autophagy and Sensitizes Cancer Cells to Nutrient Stress” (iScience, 2018).
